Consider 6 molecules from ChEMBL document CHEMBL3616441, “Discovery of a Selective and CNS Penetrant Negative Allosteric Modulator of Metabotropic Glutamate Receptor Subtype 3 with Antidepressant and Anxiolytic Activity in Rodents” (J Med Chem, 2015).

SMILES strings stand for the structures. Active and inactive are the calls of the source. The calls are words filed in the database; no cut-off is given here.

Series [1] has as its target Metabotropic glutamate receptor 3 (Rattus norvegicus) (UniProt P31422). As to the kind of experiment: Negative allosteric modulation of rat mGlu3 receptor assessed as amplitude response at 30 uM relative to glutamate. In outline: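 Calcium mobilization in cell line stably expressing rat mGlu3 with promiscuous Gα15; fluorescence read-out; amplitude of glutamate response with 30 μM test compound expressed as percentage of maximal response (100 μM glutamate); average of n = 3.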

Series [2] deals with Metabotropic glutamate receptor 5 (Rattus norvegicus, UniProt P31424). As to the kind of experiment: Modulation of rat mGlu5 receptor assessed as calcium mobilization by cell based fluorescence assay. The series is classed as functional. In outline: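 Calcium mobilization assay with fluorescence read-out in cells expressing mGlu5; full concentration-response curves; % Glu Max is the amplitude of response with 30 μM test compound as a percentage of the maximal response to 100 μM glutamate; values averaged over n-3.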
Chain of Metabotropic glutamate receptor 5 (P31424 whole entry): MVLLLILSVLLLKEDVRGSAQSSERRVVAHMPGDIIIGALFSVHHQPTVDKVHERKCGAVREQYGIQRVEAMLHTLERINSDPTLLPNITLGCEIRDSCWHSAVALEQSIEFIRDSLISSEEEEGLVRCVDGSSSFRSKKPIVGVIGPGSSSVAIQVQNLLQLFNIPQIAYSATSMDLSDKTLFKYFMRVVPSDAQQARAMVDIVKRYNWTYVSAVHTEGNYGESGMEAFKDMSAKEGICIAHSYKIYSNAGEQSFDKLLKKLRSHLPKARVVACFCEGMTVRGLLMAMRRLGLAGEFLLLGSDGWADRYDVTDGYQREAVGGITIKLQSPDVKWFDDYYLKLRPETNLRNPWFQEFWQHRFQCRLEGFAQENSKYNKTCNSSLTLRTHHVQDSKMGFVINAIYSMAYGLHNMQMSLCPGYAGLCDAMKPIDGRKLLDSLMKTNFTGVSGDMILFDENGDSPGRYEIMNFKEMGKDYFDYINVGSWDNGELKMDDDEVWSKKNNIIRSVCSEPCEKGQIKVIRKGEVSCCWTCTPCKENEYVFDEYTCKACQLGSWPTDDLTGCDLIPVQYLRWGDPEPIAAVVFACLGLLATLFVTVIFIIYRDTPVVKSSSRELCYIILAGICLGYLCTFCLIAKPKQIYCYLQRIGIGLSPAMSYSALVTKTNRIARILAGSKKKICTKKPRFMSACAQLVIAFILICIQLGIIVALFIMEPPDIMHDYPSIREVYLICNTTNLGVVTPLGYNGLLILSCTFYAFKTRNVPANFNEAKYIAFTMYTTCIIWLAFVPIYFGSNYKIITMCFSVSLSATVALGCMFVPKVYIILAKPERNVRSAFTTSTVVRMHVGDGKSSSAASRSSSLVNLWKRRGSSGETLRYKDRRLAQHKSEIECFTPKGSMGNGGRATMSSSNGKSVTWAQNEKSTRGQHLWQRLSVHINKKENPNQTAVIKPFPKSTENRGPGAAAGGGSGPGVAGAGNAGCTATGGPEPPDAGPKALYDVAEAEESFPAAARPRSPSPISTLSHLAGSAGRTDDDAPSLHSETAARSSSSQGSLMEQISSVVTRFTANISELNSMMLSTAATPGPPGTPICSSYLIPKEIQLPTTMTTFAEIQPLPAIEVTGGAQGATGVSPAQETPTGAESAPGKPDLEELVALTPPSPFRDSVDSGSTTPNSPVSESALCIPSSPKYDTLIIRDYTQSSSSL
(Calcium assays in cells follow changes in intracellular calcium, usually with a dye or a luminescent sensor.)

A short description of series [3]: Plasma clearance in rat at 0.2 mg/kg, iv administered as cassette dose. The series is classed as ADME, organism-based.
Series [4] is described as follows: Half life in rat at 0.2 mg/kg, iv administered as cassette dose. Particulars: in vivo. The series is classed as ADME, organism-based.
The nature of series [5]: Volume of distribution at steady state in rat at 0.2 mg/kg, iv administered as cassette dose. The class given is ADME, organism-based. The settings on record: in vivo, read-out: Vdss.
A further series relates to Plasma. As to the kind of experiment: Fraction unbound in rat plasma. The class given is ADME, cell-free.
Series [6] addresses Metabotropic glutamate receptor 3 (Rattus norvegicus, UniProt P31422). Nature of the series: Negative allosteric modulation of rat mGlu3 receptor assessed as calcium mobilization by cell based fluorescence assay. The class given is functional. In outline:
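Cell line stably expressing rat mGlu3 with the promiscuous G-protein Gα15. Calcium mobilization with fluorescence read-out, inhibition of the glutamate response. Full concentration-response curves, top concentration 30 μM. % Glu Max is the response with 30 μM test compound as a percentage of the maximal response to 100 μM glutamate. Values averaged over n-3.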

The subject of another series is Brain. Nature of the series: Fraction unbound in rat brain. The class given is ADME, tissue-based.
In series [7] the target is Metabotropic glutamate receptor 5 (Rattus norvegicus) (UniProt P31424). Nature of the series: Negative allosteric modulation of rat mGlu5 receptor assessed as calcium mobilization by cell based fluorescence assay. The series is classed as functional.
Chain of Metabotropic glutamate receptor 5 (Rattus norvegicus) (P31424 21-1203 limits assumed): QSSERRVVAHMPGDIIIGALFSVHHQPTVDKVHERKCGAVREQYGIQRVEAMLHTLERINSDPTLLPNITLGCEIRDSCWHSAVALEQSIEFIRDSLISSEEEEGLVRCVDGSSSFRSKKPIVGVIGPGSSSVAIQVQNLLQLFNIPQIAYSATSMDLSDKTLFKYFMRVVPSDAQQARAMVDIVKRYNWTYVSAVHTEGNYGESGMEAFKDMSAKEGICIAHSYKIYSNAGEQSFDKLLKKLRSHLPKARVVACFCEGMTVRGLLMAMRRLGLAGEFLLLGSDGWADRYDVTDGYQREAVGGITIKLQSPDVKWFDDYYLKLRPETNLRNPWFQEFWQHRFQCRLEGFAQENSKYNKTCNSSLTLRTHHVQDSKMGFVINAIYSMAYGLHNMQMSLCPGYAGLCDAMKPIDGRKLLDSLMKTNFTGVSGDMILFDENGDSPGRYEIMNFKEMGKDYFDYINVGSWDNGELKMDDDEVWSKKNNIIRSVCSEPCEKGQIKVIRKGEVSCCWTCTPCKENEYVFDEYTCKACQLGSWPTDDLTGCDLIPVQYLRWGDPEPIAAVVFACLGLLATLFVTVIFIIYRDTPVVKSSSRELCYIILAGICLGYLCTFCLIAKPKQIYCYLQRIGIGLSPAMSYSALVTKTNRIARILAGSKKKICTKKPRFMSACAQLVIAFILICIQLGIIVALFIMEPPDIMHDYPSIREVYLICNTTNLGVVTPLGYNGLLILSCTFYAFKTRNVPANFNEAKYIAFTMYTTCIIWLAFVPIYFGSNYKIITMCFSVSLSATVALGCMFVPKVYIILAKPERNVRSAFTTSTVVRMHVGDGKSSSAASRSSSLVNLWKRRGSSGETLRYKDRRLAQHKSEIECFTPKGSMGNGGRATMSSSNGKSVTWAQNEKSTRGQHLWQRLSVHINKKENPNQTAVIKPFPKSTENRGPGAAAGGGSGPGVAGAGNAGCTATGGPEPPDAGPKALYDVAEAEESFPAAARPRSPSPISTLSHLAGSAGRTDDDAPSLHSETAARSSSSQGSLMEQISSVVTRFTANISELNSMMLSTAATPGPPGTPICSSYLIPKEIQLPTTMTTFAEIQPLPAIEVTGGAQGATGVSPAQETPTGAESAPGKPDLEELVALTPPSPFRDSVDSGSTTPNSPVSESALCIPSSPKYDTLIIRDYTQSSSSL
Series [8] has the same target. As to the kind of experiment: Modulation of rat mGlu5 receptor assessed as assessed as calcium mobilization at 30 uM by cell based fluorescence assay. The class given is functional.

Chain of Metabotropic glutamate receptor 3 (P31422 whole entry): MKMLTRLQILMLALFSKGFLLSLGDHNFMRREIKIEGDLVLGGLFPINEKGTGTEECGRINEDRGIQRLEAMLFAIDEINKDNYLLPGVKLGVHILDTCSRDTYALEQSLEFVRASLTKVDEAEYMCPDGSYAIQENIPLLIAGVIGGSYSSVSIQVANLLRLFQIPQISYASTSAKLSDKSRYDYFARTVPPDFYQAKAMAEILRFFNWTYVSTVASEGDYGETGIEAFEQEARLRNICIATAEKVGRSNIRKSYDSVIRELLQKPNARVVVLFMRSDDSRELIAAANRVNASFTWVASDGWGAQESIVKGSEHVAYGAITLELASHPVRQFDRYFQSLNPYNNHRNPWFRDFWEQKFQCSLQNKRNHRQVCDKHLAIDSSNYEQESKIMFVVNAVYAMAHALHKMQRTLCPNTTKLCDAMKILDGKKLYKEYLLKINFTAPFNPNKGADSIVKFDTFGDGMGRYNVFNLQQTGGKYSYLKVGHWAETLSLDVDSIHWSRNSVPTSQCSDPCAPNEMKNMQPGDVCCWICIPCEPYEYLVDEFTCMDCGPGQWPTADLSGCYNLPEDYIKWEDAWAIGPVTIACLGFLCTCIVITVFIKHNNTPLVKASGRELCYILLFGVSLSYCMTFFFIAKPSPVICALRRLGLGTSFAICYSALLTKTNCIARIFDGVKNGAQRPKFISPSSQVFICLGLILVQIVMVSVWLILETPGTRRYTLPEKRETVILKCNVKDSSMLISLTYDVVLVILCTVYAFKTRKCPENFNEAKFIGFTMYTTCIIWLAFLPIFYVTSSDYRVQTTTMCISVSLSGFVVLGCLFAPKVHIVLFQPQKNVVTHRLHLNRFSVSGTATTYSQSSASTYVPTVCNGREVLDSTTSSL
Chain of Metabotropic glutamate receptor 3 (Rattus norvegicus) (P31422 23-879 limits assumed): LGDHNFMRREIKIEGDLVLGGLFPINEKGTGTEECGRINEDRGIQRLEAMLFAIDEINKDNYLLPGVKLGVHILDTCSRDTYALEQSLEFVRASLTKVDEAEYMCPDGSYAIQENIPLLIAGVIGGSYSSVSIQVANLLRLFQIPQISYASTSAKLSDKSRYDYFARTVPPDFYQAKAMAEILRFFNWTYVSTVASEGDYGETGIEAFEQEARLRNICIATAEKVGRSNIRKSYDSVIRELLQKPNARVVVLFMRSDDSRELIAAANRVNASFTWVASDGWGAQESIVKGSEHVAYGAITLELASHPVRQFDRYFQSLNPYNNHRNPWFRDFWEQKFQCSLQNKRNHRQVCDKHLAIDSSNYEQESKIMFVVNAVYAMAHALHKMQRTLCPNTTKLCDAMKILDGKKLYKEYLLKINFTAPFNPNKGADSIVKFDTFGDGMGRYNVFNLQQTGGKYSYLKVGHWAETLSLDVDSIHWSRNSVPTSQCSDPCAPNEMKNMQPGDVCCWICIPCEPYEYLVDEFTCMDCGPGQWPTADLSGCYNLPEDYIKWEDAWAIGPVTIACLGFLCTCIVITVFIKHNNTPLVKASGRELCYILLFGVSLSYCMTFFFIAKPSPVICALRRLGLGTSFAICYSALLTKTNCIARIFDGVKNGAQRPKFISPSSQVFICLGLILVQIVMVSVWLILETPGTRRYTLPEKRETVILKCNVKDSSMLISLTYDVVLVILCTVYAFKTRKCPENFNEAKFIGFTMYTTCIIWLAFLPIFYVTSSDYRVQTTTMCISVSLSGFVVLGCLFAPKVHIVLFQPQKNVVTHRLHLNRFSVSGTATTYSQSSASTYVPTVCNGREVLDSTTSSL

On to `C[C@@H]1CN(c2cncc(C#N)c2)C(=O)c2cc(COc3ccc(Cl)cn3)nn21`, for which, in [1], the Activity came to 1.08%. The EC50 (in general, the midpoint of the concentration-response curve) in [2] was more than 30 µM. In addition, the clearance (as a rule, the volume of plasma or blood freed of the substance per unit of time) in [3] was found to be 22 mL/min/kg. Besides, the half-life – broadly, how long it takes for the measured level to halve – in series [4] came out at 59 min. The Vd in series [5] amounted to 1.4 L/kg. For the same molecule, the figures for the Fu in the series with Plasma and in the series with Brain were 0.078 and 0.033, respectively. Moreover, the IC50 (commonly the midpoint of a concentration-inhibition curve) in series [6] worked out at 605 nM.
On to `CCOc1ccc(OCc2cc3n(n2)[C@H](C)CN(c2ccc(F)cc2)C3=O)cc1`, for which the Activity in series [1] came out at 3.39%. In addition, the EC50 in [2] was more than 30 µM. In series [3], this molecule showed a clearance of 82 mL/min/kg. The molecule also registered a half-life in series [4] of 32 min. In series [5], the Vd is 2.2 L/kg. The molecule also registered a Fu in the series on Plasma of 0.005. For the same molecule, the IC50 in series [6] is 1160 nM.
Regarding `C[C@@H]1CN(c2ccc(F)cc2)C(=O)c2cc(COc3ccc(F)cn3)nn21`, in [7], the result was Active. In addition, the results for the Activity in series [1] and in [8] were 1.71% and 46.5%, respectively. In series [2], the EC50 is more than 10 µM. The clearance in [3] turned out to be 82 mL/min/kg. Besides, the half-life in series [4] is 88 min. Also, the Vd in series [5] is 6.6 L/kg. For the same molecule, the Fu in the series on Plasma came to 0.135. Moreover, in series [6], the IC50 came to 539 nM.
`C[C@@H]1CN(c2cncc(F)c2)C(=O)c2cc(COc3ccc(Cl)cn3)nn21`: in series [1], the Activity amounted to 1.85%. Moreover, in series [2], the EC50 was more than 30 µM. In series [3], this molecule had a clearance of 50 mL/min/kg. In [4], this molecule gave a half-life of 30 min. Moreover, the Vd in [5] is 1.9 L/kg. The same molecule displayed a Fu with Plasma of 0.092. Further, the IC50 in series [6] came out at 481 nM.
`C[C@@H]1CN(c2ccccc2Cl)C(=O)c2cc(COc3ccc(F)cn3)nn21`: the outcome in series [7] was Active. The values for the Activity in series [1] and in series [8] were 1.37% and 8.78%, respectively. For the same molecule, in series [2], the EC50 was determined as 1.01 µM. In addition, in the series with Plasma, the Fu worked out at 0.054. In addition, the IC50 in [6] stood at 141 nM.
In the case of `C[C@@H]1CN(c2cc(F)ccc2F)C(=O)c2cc(COc3ccc(F)cn3)nn21`, the result in [7] was Active. Also, the Activity was found to be 2.62% in series [1] and 18.8% in series [8]. For the same molecule, in series [2], the concentration giving a half-maximal response (EC50) is more than 10 µM. The molecule further displayed a Fu in the series with Plasma of 0.089. Also, the IC50 in series [6] stood at 123 nM.
